Target: not listed separately
Test: Agonist activity at PPARgamma in human MKN45 cells assessed as induction of cell aggregation incubated for 5 days by Hoechst 33342 staining based IN cell analyzer method

EC50 [nM]	Structure (SMILES)
2	C/C(=C1/c2ccc(Cc3c(C4CC4)nc4ccc(Cl)cn34)cc2COc2cc(F)ccc21)c1noc(=O)[nH]1
32	C/C(=C1/c2ccc(Cn3c(C4CC4)nc4c(Cl)ccnc43)cc2COc2cc(F)ccc21)c1noc(=O)[nH]1
22	C/C(=C1/c2ccc(Cn3c(C4CC4)nc4c(Cl)nccc43)cc2COc2cc(F)ccc21)c1noc(=O)[nH]1
1	CCCc1nc2ccccc2n1Cc1ccc2c(c1)COc1cc(F)ccc1/C2=C(\C)c1noc(=O)[nH]1
7	CCCc1nc2ccccc2n1Cc1ccc2c(c1)COc1ccc(F)cc1/C2=C(\C)c1noc(=O)[nH]1
1.7	C/C(=C1/c2ccc(Cc3c(C4CC4)nc4cc(F)ccn34)cc2COc2cc(F)ccc21)c1noc(=O)[nH]1
2.5	C/C(=C1/c2ccc(Cc3c(C4CC4)nc4c(Cl)cccn34)cc2COc2cc(F)ccc21)c1noc(=O)[nH]1
19	C/C(=C1/c2ccc(Cc3c(C4CC4)nc4c5c(ccn34)OCC5)cc2COc2cc(F)ccc21)c1noc(=O)[nH]1
1.4	C/C(=C1/c2ccc(Cc3c(C4CC4)nc4cc(Cl)ccn34)cc2COc2cc(F)ccc21)c1noc(=O)[nH]1
5.3	C/C(=C1/c2ccc(Cc3c(C4CC4)nc4ccccn34)cc2COc2cc(F)ccc21)c1noc(=O)[nH]1
3.3	CCCc1nc2c(C)cccc2n1Cc1ccc2c(c1)COc1ccccc1/C2=C(\C)c1noc(=O)[nH]1
3.8	CCCc1nc2ccccc2n1Cc1ccc2c(c1)COc1c(F)cccc1/C2=C(\C)c1noc(=O)[nH]1
3	C/C(=C1/c2ccc(Cn3c(C4CC4)nc4cscc43)cc2COc2cc(F)ccc21)c1noc(=O)[nH]1

Target: T1, Peroxisome proliferator-activated receptor gamma (Homo sapiens, UniProt P37231)
T1 sequence (P37231 whole entry): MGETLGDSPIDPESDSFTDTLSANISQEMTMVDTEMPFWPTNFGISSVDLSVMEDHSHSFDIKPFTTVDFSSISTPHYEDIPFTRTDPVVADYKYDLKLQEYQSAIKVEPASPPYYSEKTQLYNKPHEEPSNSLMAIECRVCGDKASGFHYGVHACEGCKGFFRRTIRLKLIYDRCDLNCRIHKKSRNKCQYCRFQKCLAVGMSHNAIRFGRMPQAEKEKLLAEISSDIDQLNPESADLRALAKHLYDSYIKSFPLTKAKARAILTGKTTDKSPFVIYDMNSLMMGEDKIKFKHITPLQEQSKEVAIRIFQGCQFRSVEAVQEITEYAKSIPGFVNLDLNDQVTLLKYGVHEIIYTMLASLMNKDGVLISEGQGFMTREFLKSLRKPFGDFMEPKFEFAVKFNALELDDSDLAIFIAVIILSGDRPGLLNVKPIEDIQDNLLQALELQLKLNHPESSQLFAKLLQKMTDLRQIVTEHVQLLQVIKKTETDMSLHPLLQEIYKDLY
Test: Agonist activity at PPARgamma in human MKN45 cells assessed as induction of cell aggregation incubated for 5 days by Hoechst 33342 staining based IN cell analyzer method
In short: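 MKN45 cells in RPMI1640 with 10% FBS at 37 °C, 5% CO2, seeded 2500 cells/well and exposed to compound 1-1000 nM (n = 3 per concentration) for 5 days. Nuclei stained with Hoechst 33342, imaged on IN Cell Analyzer, nuclear area computed. Maximum activity expressed as % of reference compound maximum; EC50 = concentration giving 50% of own maximum.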

EC50 [nM]	Structure (SMILES)
1	COCc1nc2cc(Cl)ccn2c1Cc1ccc2c(c1)COc1cc(F)ccc1/C2=C(\C)c1noc(=O)[nH]1
